CHRM5 PAM: positive allosteric modulators of human muscarinic M5 receptor; CHO-K1 hM5, Fluo-8 calcium, ACh EC20 PAM; 0% = ACh EC20, 100% = ACh EC100; activation, % at 3 µM; hit rate 0.3% among 360,000; AID 624038;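 active = activation above the run cutoff, the mean activation of all test compounds plus 3 SD, cut at about 18% in these data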
Target sequence (P08912 whole entry, looked up): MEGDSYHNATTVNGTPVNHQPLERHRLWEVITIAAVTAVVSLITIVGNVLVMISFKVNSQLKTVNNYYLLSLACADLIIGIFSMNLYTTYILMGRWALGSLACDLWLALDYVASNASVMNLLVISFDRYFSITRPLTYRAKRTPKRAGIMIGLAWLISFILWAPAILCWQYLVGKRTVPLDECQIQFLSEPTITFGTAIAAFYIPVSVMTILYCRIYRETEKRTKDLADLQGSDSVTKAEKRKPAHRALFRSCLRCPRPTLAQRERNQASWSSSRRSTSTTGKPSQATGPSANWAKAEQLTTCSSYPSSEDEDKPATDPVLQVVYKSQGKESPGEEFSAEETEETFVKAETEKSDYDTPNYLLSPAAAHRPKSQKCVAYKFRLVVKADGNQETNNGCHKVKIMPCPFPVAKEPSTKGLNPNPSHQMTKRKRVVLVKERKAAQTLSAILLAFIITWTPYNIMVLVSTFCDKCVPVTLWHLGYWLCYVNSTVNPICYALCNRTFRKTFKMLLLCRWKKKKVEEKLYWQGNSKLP
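Replicates: One well per compound, no replicates | System: Human M5 receptor in CHO-K1 cells | Benchmarks: Low control EC20 acetylcholine (0%), high control EC100 acetylcholine (100%) | Probe or stimulus: Acetylcholine, EC20 level | Times: Fluo-8 loading 80 min at 37 °C plus 30 min room temperature | Signal: Intracellular calcium via Fluo-8 fluorescence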
CHRM5 agonist: CHRM5 agonism in calcium assay; P08912; CHO-K1 hM5 cells, Fluo-8 calcium fluorescence; 0% DMSO wells, 100% maximal acetylcholine response; activation, % at 3 µM; hit rate 0.19% among 360,000; AID 624037;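 active = activation above the run's mean over test compounds plus 3 SD, cut at about 23% in these data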;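 also: signal is peak over basal fluorescence ratio across the kinetic read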
CHRM4 PAM: CHRM4 positive allosteric modulation; CHO-K1 hM4/Gqi5, Fluo-8 calcium fluorescence, ACh EC20; 0% = ACh EC20, 100% = maximal ACh; AID 624126; P08173; hit rate 0.4% among 360,000; activation, % at 3 µM;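 active = activation above its plate's cutoff, the mean activation of sample wells plus 3 SD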
CHRM4 antagonist: blocks acetylcholine activation of human M4 receptor; P08173; CHO-hM4 cells, ACh EC80, Fluo-8 calcium fluorescence; inhibition, % at 3 µM; hit rate 0.73% among 360,000; AID 624125;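 active = inhibition above its plate's cutoff, the mean inhibition of sample wells plus 3 SD, cut at about 27% in these data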;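 also: 0% = acetylcholine EC80 with DMSO and 100% = DMSO without agonist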
M5 antag: antagonists of human muscarinic M5 receptor (CHRM5); P08912; CHO-hM5 cells, Fluo-8 calcium fluorescence, ACh EC80; inhibition, % at 3 µM; hit rate 0.59% among 360,000; AID 624040;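 active = inhibition above a per-plate cutoff, the mean of that plate's test compounds plus 3 SD, cut at about 27% in these data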;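 also: 0% = acetylcholine EC80 with DMSO and 100% = DMSO without agonist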
CHRM4 agonist: agonists of human muscarinic M4 receptor (CHRM4). P08173. CHO-K1 hM4/Gqi5, Fluo-8 calcium fluorescence; vehicle 0%, full acetylcholine response 100%. hit rate 0.14% among 360,000. activation, % at 3 µM;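 active = activation above the run mean over all test wells plus 3 SD, cut at about 32% in these data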;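 also: peak over basal fluorescence ratio per well then scaled between controls; 0% = DMSO wells and 100% = acetylcholine at EC100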
Starred values were filed as active, the others as inactive. This is a sample that favours compounds with a hit; in the whole collection about 1.8% have one here.

SMILES | CHRM5 PAM | CHRM5 agonist | CHRM4 PAM | CHRM4 antagonist | M5 antag | CHRM4 agonist
O=[N+]([O-])c1cccc(SSc2cccc([N+](=O)[O-])c2)c1 | 12 | 26* | 0 | 16 | 13 | 1
Clc1ccc(-n2c(SC/C=C/c3ccccc3)nnc2-c2cccnc2)cc1 | -3 | 0 | 1 | 12 | -3 | 4
O=C1CSC(c2ccccn2)N1c1ccccc1F (stereo unspecified) | -6 | -1 | 6 | -5 | 30* | 0
CC(c1ccccc1)N(CCC(c1ccccc1)C1CCOC(C)(C)C1)C(=O)c1ccco1 (stereo unspecified) | -17 | -7 | -8 | -5 | 30* | 4
O=C(Nc1ccnn1C1CCN(C(=O)c2ccc(C(F)(F)F)cc2)CC1)C1CC1 | -5 | -7 | 4 | -12 | 5 | 2
CCn1c(C)c(C(C)=O)c(N2CCN(C(c3ccccc3)c3ccccc3)CC2)nc1=S | -20 | -7 | -20 | 29* | 25 | 11
NC(Cc1ccccc1)c1csc(NC(=O)Nc2ccccc2Oc2ccccc2)n1 (stereo unspecified) | -4 | 1 | -6 | 15 | 6 | 11
Nc1nc(N)c(Br)c(Nc2ccc(Cl)c(Cl)c2)n1 | 29* | 25* | 23 | -20 | 0 | 4
CCOC(=O)C1=C(c2ccccc2)NC(=O)NC1c1ccc(O)c(OCC)c1 (stereo unspecified) | -2 | -3 | 3 | 0 | 8 | 1
CCOC(=O)c1ccc(NC(=S)N2CCSC2c2ccc(Cl)cc2)cc1 (stereo unspecified) | 8 | 35* | -3 | 28* | 15 | 61*
CCCNC(=O)N1C2=NC(C(=O)OC)=C(C(=O)OC)[C@@H]3N(Cc4ccccc4)c4ccccc4[C@]23C[C@H]1CO | 20* | 7 | 10 | 7 | -9 | 0
O=C1c2ccccc2C(=O)N1CCC1=CCCCC1 | 19* | -6 | 0 | -2 | -9 | 0
CCCCc1nnc(NC(=O)C23CC4CC(CC(NC(C)=O)(C4)C2)C3)s1 | -11 | -3 | -4 | 11 | 33* | 1
CN(C)S(=O)(=O)c1cccc(-c2nnc(SCC(=O)NCCCCCC(=O)O)n2-c2ccc(F)cc2)c1 | -5 | -6 | 25* | -6 | -1 | 4
CCN(CC)CCC#CC(O)(c1ccccc1)c1ccccc1 | -18 | -8 | -18 | 84* | 99* | 0
Cn1c(C(=O)OC(C(=O)NC2CCCCC2)c2cccnc2)cc2sccc21 (stereo unspecified) | -5 | -8 | 4 | -4 | 41* | 2
O=C(COC(=O)C1CC1)Nc1ccc(OC(F)F)cc1 | 5 | 1 | 4 | 29* | -3 | 2
Cc1ccccc1NC(=O)COC(=O)CCc1ccccc1 | -1 | -2 | -4 | -3 | -7 | 1
C[C@@H]1CN([C@@H](C)CO)C(=O)CCCn2cc(nn2)CO[C@H]1CN(C)S(=O)(=O)c1ccc(C#N)cc1 | 2 | -1 | -4 | -3 | -6 | 1
COc1cc2[nH]c(Cl)c([N+](=O)[O-])c2cc1OC | 4 | 4 | 6 | -5 | -1 | 0
COc1ccc(-c2nn(-c3ccccc3)cc2C(=O)NC(=S)NNC(=O)c2ccncc2)cc1 | -9 | 13 | -12 | 8 | 9 | 33*
CC(CN(C)C)CN1c2ccccc2Sc2ccccc21 (stereo unspecified) | -19 | 1 | -18 | 82* | 98* | 9
Cc1nn(CC(=O)NCCCc2ccccc2)c(=O)c2cc3occc3n12 | 7 | -3 | 15 | -23 | -9 | 0
CN1CCN(S(=O)(=O)c2ccc(NC(=O)c3cccc(S(=O)(=O)N4CCCC4)c3)cc2)CC1 | -21 | -6 | -19 | 37* | 29* | 1
O=C(CCCCCn1c(=S)[nH]c2ccc(Br)cc2c1=O)NCC1CCCO1 (stereo unspecified) | -4 | 2 | 3 | 3 | 3 | 1
SMILES | CHRM5 PAM | CHRM5 agonist | CHRM4 PAM | CHRM4 antagonist | M5 antag | CHRM4 agonist
CN(CCc1ccccn1)C(=O)CCNC(=O)Cn1cnc2ccccc2c1=O | 1 | 2 | 19* | -13 | 6 | 2
Fc1cccc(Cc2noc(CN3CCCCC3CCc3ccccn3)n2)c1 (stereo unspecified) | 3 | -11 | -5 | -2 | 3 | 4
O=C(Cc1ccc(NC(=O)C2CCCN(C(=O)C3CCCCC3)C2)cc1)Nc1cccc(C(=O)N2CCCC2)c1 (stereo unspecified) | -5 | 1 | 17* | -1 | 8 | -2
CC(O)(c1ccc(F)c(F)c1)c1nc(-c2ccoc2)cs1 (stereo unspecified) | -1 | 0 | 3 | -9 | -1 | 1
COc1ccc2c(c1)[nH]c1c(N3CCN(Cc4ccc5c(c4)OCO5)CC3)ncnc12 | -16 | 1 | -13 | 11 | 32* | 13
CCc1nnc(NC(=O)CCN(c2cc(C)cc(C)c2)S(=O)(=O)c2ccc(Cl)cc2)s1 | 19* | 6 | 18 | -15 | 11 | 1
O=C(CSCc1cccc(Cl)c1)OCc1nc2ccsc2c(=O)[nH]1 | -2 | 3 | 9 | -20 | -5 | 2
O=C(Nc1ccccc1Cl)c1cc(C2CCCN(C(=O)C3CCCCC3)C2)on1 (stereo unspecified) | 3 | -1 | -1 | -16 | -9 | 5
CC(=O)c1c(C)[nH]c(C(=O)CN2C(=O)NC(C)(c3ccc(C)cc3)C2=O)c1C (stereo unspecified) | -8 | 46* | 7 | -1 | 19 | 36*
COc1ccc(CNC(=O)Nc2nc(C(N)Cc3ccc(F)cc3)cs2)cc1 (stereo unspecified) | 2 | 9 | -5 | 19 | 9 | 18
O=C(O)c1csc(N/N=C/c2ccc(Br)cc2)n1 | 0 | 0 | -4 | -6 | 9 | 1
Clc1ccc(Nc2ccc(NCc3ccccc3)nn2)cc1 | -18 | 4 | -31 | 14 | 0 | 50*
CCN1CCN(C2=C(NS(=O)(=O)c3ccc(NC(C)=O)cc3)C(=O)c3ccccc3C2=O)CC1 | 1 | 0 | -4 | 12 | -7 | 0
Cc1cccc(C)c1NC1=NCCCCC1 | 4 | -1 | 4 | 1 | 5 | 1
OC1CCN(Cc2ccc(OCc3ccccc3)cc2)CC1 | 3 | -5 | -10 | 11 | -1 | 2
O=C1c2ccccc2C(Nc2cccnc2)N1Cc1ccccc1Cl (stereo unspecified) | -9 | -2 | -11 | 4 | 7 | 12
Cc1ccc(NC(=O)CCNC(=O)c2ccccc2Cl)nc1 | -1 | -2 | -3 | 3 | -2 | 1

Compound activity from PubChem.
